PAFAH1B2 FP inh: blocks human PAF acetylhydrolase 1b catalytic subunit 2. P68402. recombinant PAFAH1B2, FP-rhodamine activity probe, fluorescence polarization. inhibition, % at 3.39 µM. 340,000 compounds, 1.2% hits. AID 492953;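 active = inhibition above the mean of all tested compounds plus 3 SD, cut at about 24% in these data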
Target sequence (P68402 whole entry, looked up): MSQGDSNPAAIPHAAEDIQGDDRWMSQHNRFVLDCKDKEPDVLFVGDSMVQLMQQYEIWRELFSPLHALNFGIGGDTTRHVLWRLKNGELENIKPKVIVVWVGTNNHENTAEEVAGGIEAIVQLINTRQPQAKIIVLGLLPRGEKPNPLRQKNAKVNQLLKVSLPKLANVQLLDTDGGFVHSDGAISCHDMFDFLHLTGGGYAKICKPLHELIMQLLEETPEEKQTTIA
HTRA1 inh: HTRA1 (human) protease inhibition; AID 504803; recombinant HTRA1, FP-rhodamine activity-based probe, fluorescence polarization; Q92743; inhibition, % at 5.96 µM; 340,000 compounds, 0.5% hits; in the data active = inhibition above about 36%
ABHD4 inh: inhibitors of mouse ABHD4; purified mABHD4, FP-Rh probe fluorescence polarization; inhibition, % at 8.92 µM; 370,000 compounds, 0.54% hits;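 active = inhibition exceeding the mean over every tested compound plus 3 SD, cut at about 30% in these data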
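Assay system: Wild-type mouse ABHD4 protein | Medium: HEPES pH 7.0 buffer, 150 mM NaCl, 0.01% Pluronic F-127 | Incubation: Enzyme–compound pre-incubation 45 min, then probe 60 min, both 25 °C | Technique: Fluorescence polarization with parallel and perpendicular emission, 525/598 nm | Evaluation: % inhibition of FP-Rh probe binding versus controls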
PAFAH2 inh: inhibitors of human PAFAH2. inhibition, % at 3.39 µM. Q99487. recombinant PAFAH2, FP-rhodamine activity probe, fluorescence polarization. 340,000 compounds, 0.99% hits;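 active = inhibition above the mean over all tested compounds plus 3 SD, cut at about 30% in these data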;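 note: inhibitors block probe labeling of enzyme so polarization drops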
pPAFAH FP inh: pPAFAH (human) enzyme inhibition. inhibition, % at 3.39 µM. Q13093. 330,000 compounds, 1.5% hits. recombinant pPAFAH, FP-rhodamine probe fluorescence polarization;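 active = inhibition above the mean inhibition across the screen plus 3 SD, cut at about 25% in these data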;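 note: inhibitors block binding of the rhodamine activity-based probe so polarization drops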
Target sequence (Q13093 whole entry, looked up): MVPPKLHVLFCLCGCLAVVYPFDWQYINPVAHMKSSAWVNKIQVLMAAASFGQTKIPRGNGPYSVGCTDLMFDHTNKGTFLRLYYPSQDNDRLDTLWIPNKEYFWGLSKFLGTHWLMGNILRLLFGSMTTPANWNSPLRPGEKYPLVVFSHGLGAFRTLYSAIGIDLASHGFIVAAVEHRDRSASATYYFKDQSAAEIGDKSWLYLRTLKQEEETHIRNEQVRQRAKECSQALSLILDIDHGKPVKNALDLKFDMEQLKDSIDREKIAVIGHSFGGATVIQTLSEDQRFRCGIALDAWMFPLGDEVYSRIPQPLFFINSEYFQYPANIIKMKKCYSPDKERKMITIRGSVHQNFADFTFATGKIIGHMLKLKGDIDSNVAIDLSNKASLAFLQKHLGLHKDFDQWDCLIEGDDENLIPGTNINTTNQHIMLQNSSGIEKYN
PAFAH1B3 inh: blocks human PAF acetylhydrolase 1B catalytic subunit 3; inhibition, % at 3.39 µM; Q15102; 340,000 compounds, 0.28% hits; recombinant PAFAH1B3, FP-rhodamine probe, fluorescence polarization;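 active = inhibition above the screen-wide average of all tested compounds plus 3 SD, cut at about 25% in these data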
PAFAH2 confirm: confirmation of human PAFAH2 inhibitors; recombinant PAFAH2, FP-rhodamine activity probe, fluorescence polarization; AID 493030; shares compounds with PAFAH2 inh; 2,300 compounds, 65% hits; inhibition, % at 3.39 µM;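 active = mean inhibition over three repeats above a set limit taken from the earlier primary screen, cut at about 30% in these data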;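 note: inhibitor blocks binding of rhodamine activity probe so polarization falls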
Each line names hits and unclear results; the compound was inactive in the other large screens (follow-up assays come after a bar, where shown). A selection: hits, their analogues and other compounds. The true share with any hit is near 2.8%.

CN(C)c1cccc(C(=O)OCC(=O)NC2CCCC2)c1	PAFAH2 inh 77 | PAFAH2 confirm 78
N#C/C(=C\c1c(Cl)cccc1Cl)c1nc2ccccc2o1	PAFAH2 inh 33 | PAFAH2 confirm 33
O=C1c2nc3ccccn3c2C(=O)N1Cc1ccccc1	PAFAH2 inh 38 | PAFAH2 confirm inactive
C/C(=N\NC(=O)c1ccccn1)C12CC3CC(CC(C3)C1)C2	PAFAH2 inh 38 | PAFAH2 confirm inactive
Nc1c(Cl)cc(Cl)cc1C(=O)OCC(=O)N1CCCC1=O	PAFAH2 inh 40 (no result: ABHD4 inh) | PAFAH2 confirm 36
O=C(COC(=O)c1cccc(S(=O)(=O)N2CCOCC2)c1)Nc1ncc(Cl)cc1Cl	PAFAH2 inh 35 | PAFAH2 confirm inactive
COc1ccc(C(=O)OCC(=O)NC(C)CCc2ccccc2)cc1OC (stereo unspecified)	PAFAH2 inh 74 | PAFAH2 confirm 71
CN(C(=O)COC(=O)c1ccc(Cl)c(S(=O)(=O)N2CCCCC2)c1)C1(C#N)CCCCC1	PAFAH2 inh 30 | PAFAH2 confirm inactive
CNS(=O)(=O)c1cccc(C(=O)OCC(=O)Nc2cc(F)ccc2F)c1	PAFAH2 inh 45 | PAFAH2 confirm 32
Cc1cc(C(=O)OCC(=O)NC(C)C)c(C)o1	none
COc1ccc2cc(C(=O)NCc3ccccc3)c(=Nc3ccc(C(=O)O)cc3)oc2c1	none
CCCOc1ccccc1/C=C(\C#N)C(=O)Nc1cccc(C)n1	PAFAH2 inh 58 | PAFAH2 confirm 52
O=C(C1CCCN1S(=O)(=O)c1ccccc1[N+](=O)[O-])N1CCc2ccccc2C1 (stereo unspecified)	none (no result: PAFAH1B2 FP inh, HTRA1 inh, PAFAH2 inh, pPAFAH FP inh, PAFAH1B3 inh)
CCN(C(=O)CN1CCN(c2nc(-c3ccccc3)cs2)CC1)c1ccccc1C	none (no result: PAFAH1B2 FP inh, HTRA1 inh, PAFAH2 inh, pPAFAH FP inh, PAFAH1B3 inh)
CC(=NNC(=O)CSc1nnc(-c2ccccc2)n1-c1ccccc1)c1cccc([N+](=O)[O-])c1	none (no result: PAFAH1B2 FP inh, HTRA1 inh, PAFAH2 inh, pPAFAH FP inh, PAFAH1B3 inh)
Cc1ccc(N2CC(C(=O)Nc3nnc(SCC(N)=O)s3)CC2=O)cc1C (stereo unspecified)	none
COC(=O)[C@]12C[C@H](CC(=O)N3CCCC3)C(=O)N(CCc3ccc(OC)c(OC)c3)C1=C[C@H](C(C)C)O[C@@H]2C1CC1	none (no result: PAFAH1B2 FP inh, HTRA1 inh, PAFAH2 inh, pPAFAH FP inh, PAFAH1B3 inh)
CCCCCCNC(=O)C1CSCCS(=O)(=O)N1Cc1ccccc1 (stereo unspecified)	none (no result: PAFAH1B2 FP inh, HTRA1 inh, PAFAH2 inh, pPAFAH FP inh, PAFAH1B3 inh)
CCN(CC)c1ccc(C(=O)OCC(=O)Nc2sccc2C#N)cc1	PAFAH2 inh 47 | PAFAH2 confirm 54
COc1ccccc1NC(=O)COC(=O)/C=C/c1ccc(OC)c(OC)c1	PAFAH2 inh 37 | PAFAH2 confirm inactive
COc1ccc(C)cc1NC(=O)COC(=O)c1ccccc1SCC(=O)N1CCCC1	none
O=C(O)c1ccc(N=c2oc3cc(O)ccc3cc2C(=O)NCc2ccccc2)cc1	PAFAH2 inh 54 | PAFAH2 confirm 40
Cc1ccc(S(=O)(=O)N(CC(=O)Nc2ccccc2C(=O)O)c2cccc(Cl)c2C)cc1	PAFAH2 inh 32 | PAFAH2 confirm inactive
COc1ccc(CN2C(=O)CN(S(C)(=O)=O)CC2(C)c2nnnn2C2CCCCC2)cc1 (stereo unspecified)	none (no result: PAFAH1B2 FP inh, HTRA1 inh, PAFAH2 inh, pPAFAH FP inh, PAFAH1B3 inh)
O=C(COC(=O)/C=C/c1ccco1)NCc1ccco1	PAFAH2 inh 37 | PAFAH2 confirm inactive
C/C(=N/NC(=O)c1ccoc1C)C12CC3CC(CC(C3)C1)C2	none
Cc1ccc(NC(=O)COC(=O)/C=C/c2cccc(Cl)c2)cc1S(=O)(=O)N1CCOCC1	PAFAH2 inh 60 | PAFAH2 confirm 50
COc1ccc(C(=O)OCC(=O)N2CCc3ccccc3C2)cc1OC	PAFAH2 inh 53 | PAFAH2 confirm 45
CCOc1ccc(N2CC(C(=O)Nc3ccccc3OC)CC2=O)cc1 (stereo unspecified)	none
O=C(O)c1cc(N/N=C/c2c(O)ccc3ccccc23)ccc1Cl	none
COc1cc(NC(=O)COC(=O)c2ccccc2SCC(=O)N2CCCC2)cc(OC)c1	PAFAH2 inh 42 | PAFAH2 confirm inactive
CCC[C@H]1[C@@H](OC(=O)NCc2cccnc2)CC[C@@]23CCCN2C(=O)CCC[C@@H]13	none (no result: PAFAH1B2 FP inh, HTRA1 inh, PAFAH2 inh, pPAFAH FP inh, PAFAH1B3 inh)
COc1ccc(-c2ccc(-c3nc4c(c(=O)[nH]c(=O)n4Cc4ccccc4)n3C)o2)c([N+](=O)[O-])c1	none
N[C@H](C(=O)N1CCC[C@@H]1C(=O)N1CCC2CCN(S(=O)(=O)c3ccccc3)CC21)c1ccccc1 (stereo partly specified)	none (no result: PAFAH1B2 FP inh, HTRA1 inh, PAFAH2 inh, pPAFAH FP inh, PAFAH1B3 inh)
O=C(CSc1ncnc2scc(-c3ccc(Cl)cc3)c12)Nc1ccccc1-c1ccccc1	none (no result: PAFAH1B2 FP inh, HTRA1 inh, PAFAH2 inh, pPAFAH FP inh, PAFAH1B3 inh)
COc1cc2nc(-c3cccs3)oc(=O)c2cc1OC	PAFAH2 inh 41 | PAFAH2 confirm inactive
O=C(COC(=O)c1cccc(OC(F)F)c1)NC1CCCC1	PAFAH2 inh 52 | PAFAH2 confirm 40
O=c1oc(-c2cccs2)nc2c1cnn2-c1ccccc1	PAFAH2 inh 66 | PAFAH2 confirm 54
C/C(N)=C(/C#N)C(=O)COC(=O)CCSc1ccccc1Cl	none
COC(=O)C1=C(C)N(Cc2ccccc2C(F)(F)F)C(=NCc2cc(OC)c(OC)c(OC)c2)NC1c1cccc(F)c1 (stereo unspecified)	none (no result: PAFAH1B2 FP inh, HTRA1 inh, PAFAH2 inh, pPAFAH FP inh, PAFAH1B3 inh)
COc1cccc(NC(=O)COC(=O)c2ccccc2SCC(=O)N2CCCC2)c1	PAFAH2 inh 82 | PAFAH2 confirm 81
COc1ccc(/C=C/C(=O)OCC(=O)Nc2ccc(C)cc2)cc1S(=O)(=O)N1CCOCC1	PAFAH2 inh 71 | PAFAH2 confirm 73
CC(C)Cc1csc(NC(=O)c2ccc(F)cc2)c1C(=O)O	PAFAH2 inh 37 | PAFAH2 confirm inactive
O=C(OCC(=O)N1CCOCC1)c1ccccc1SCC(=O)N1CCCC1	none

Screening data deposited in PubChem BioAssay by The Scripps Research Institute Molecular Screening Center.
